Our source for the Tm and folding enthalpy values is the array DNA melting data of Ke et al. (doi:10.1101/2024.01.08.574731).

Data set [1] can be described thus: melting temperature; fluorescence melt of hairpins on a sequencing array, two-state fit, raised by 9.35 °C to match UV melts. As to conditions: sodium 0.088 M. In outline:
(§1)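 On a sequenced MiSeq flow cell, library hairpins with annealed Cy3 and quencher oligos were imaged for Cy3 fluorescence in 2.5 °C steps up to 60 °C, in 50 mM Na-HEPES pH 8.0, 25 mM NaCl. Normalisation used pre-quench Cy3 and control constructs. Bootstrapped two-state fits gave melting temperature and folding enthalpy, combined by inverse variance across four replicates and with fitted temperatures raised by 9.35 °C to match UV melts.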

A short description of data set [2]: folding enthalpy; higher = less favourable; fluorescence melt of hairpins on a sequencing array, two-state fit. The conditions noted are these: sodium 0.088 M. In outline: as §1

Consider GCAATGCGAAAGCAATGC (((.(((....))).))), for which the Tm in data set [1] amounted to 56.5 °C. For the same sequence, the folding enthalpy in data set [2] is -167 kJ/mol.

Turning to GCAATGCGAAAGCACAGC ((..(((....)))..)), the Tm in data set [1] was found to be 34.3 °C. For the same sequence, the folding enthalpy in data set [2] is -62.3 kJ/mol.

GCAATGCGAAAGCAGAGC ((..(((....)))..)): the Tm in data set [1] came out at 55 °C. Further, the folding enthalpy in data set [2] was -81.8 kJ/mol.

Consider GCAATGCGAAAGCCTAGC ((.(.((....)).).)), for which the Tm in data set [1] was 26.8 °C. Moreover, in data set [2], the folding enthalpy was -47 kJ/mol.

For GCAATGCGAAAGCCTGGC ((.(.((....)).).)), in data set [1], the Tm was found to be 34.2 °C. Besides, in data set [2], the folding enthalpy is -57.5 kJ/mol.

Take GCAATGCGAAAGCGATGC (((..((....))..))): the Tm in data set [1] was 53 °C. Also, the folding enthalpy in data set [2] is -86.4 kJ/mol.

On to GCAATGGCGAAAGCCTGC (((..(((....)))))), for which the Tm in data set [1] was 50.5 °C. Besides, the folding enthalpy in data set [2] was -59 kJ/mol.

For the sequence GCAATGGGAAACCGTTGC ((((.((....)).)))), in data set [1], the Tm came to 55 °C. Moreover, in data set [2], the folding enthalpy was -181 kJ/mol.

GCAATGGGAAACTATTGC (((((.(....).))))): the Tm in data set [1] was 47 °C. Moreover, in data set [2], the folding enthalpy is -140 kJ/mol.

As for GCAATGGGAAACTGTTGC ((((..(....)..)))), the Tm in data set [1] was determined as 40.4 °C. Further, the folding enthalpy in data set [2] was -116 kJ/mol.

As to GCAATTGCGAAAGCATGC (((..(((....)))))), the Tm in data set [1] worked out at 40.2 °C. For the same sequence, in data set [2], the folding enthalpy was -62.4 kJ/mol.

In the case of GCAATTGGAAACAGTTGC ((((.((....)).)))), the Tm in data set [1] was 47 °C. In addition, the folding enthalpy in data set [2] was -139 kJ/mol.

As to GCAATTGGAAACGATTGC (((((.(....).))))), in data set [1], the Tm turned out to be 48.4 °C. Also, the folding enthalpy in data set [2] is -157 kJ/mol.

With GCACAACCGAAAGGTTGC (((..(((....)))))), the Tm in data set [1] was determined as 37.8 °C. Also, in data set [2], the folding enthalpy is -33.9 kJ/mol.

Consider GCACACGAAAGTGCCTGC ((((((....)))..))), for which the Tm in data set [1] was 34.7 °C. Also, the folding enthalpy in data set [2] was -55.1 kJ/mol.

Consider GCACACGAAAGTGCTGC ((((((....))).))), for which, in data set [1], the Tm was found to be 54.7 °C. Besides, in data set [2], the folding enthalpy is -142 kJ/mol.

Regarding GCACACGAAAGTGGATGC ((((((....)))..))), the Tm in data set [1] was found to be 45.6 °C. The folding enthalpy in data set [2] is -74.7 kJ/mol.

Take GCACACGGAAACACGTGC ((((..(....)..)))): the Tm in data set [1] is 40.2 °C. Moreover, the folding enthalpy in data set [2] is -94 kJ/mol.

With GCACACGGAAACATGTGC (((((.(....).))))), the Tm in data set [1] stood at 47.4 °C. In data set [2], the folding enthalpy was -147 kJ/mol.

On to GCACACGGAAACGTGCAC (..((((....))))..), for which the Tm in data set [1] amounted to 33.2 °C. The folding enthalpy in data set [2] was -41.8 kJ/mol.

Turning to GCACAGCGAAAGCAGCGC ((.(.((....)).).)), the Tm in data set [1] was 53.6 °C. Besides, in data set [2], the folding enthalpy was -81.1 kJ/mol.

In the case of GCACAGCGAAAGCGGAGC ((.(.((....)).).)), in data set [1], the Tm turned out to be 61.6 °C. Further, the folding enthalpy in data set [2] was -108 kJ/mol.

Take GCACAGCGAAAGCGTTGC (((..((....))..))): in data set [1], the Tm came to 48.2 °C. Also, the folding enthalpy in data set [2] was -65 kJ/mol.

Turning to GCACAGCGAAAGCTACGC ((..(((....)))..)), in data set [1], the Tm stood at 42 °C. In addition, in data set [2], the folding enthalpy is -70 kJ/mol.

On to GCACAGGGAAACCCATGC (((..((....))..))), for which, in data set [1], the Tm came to 32 °C. Moreover, the folding enthalpy in data set [2] is -73.8 kJ/mol.

GCACATGCGAAAGCATGC (((..(((....)))))): the Tm in data set [1] is 40.4 °C. The folding enthalpy in data set [2] is -30.3 kJ/mol.

For GCACATGGAAACGTGTGC (((((.(....).))))), the Tm in data set [1] is 55.5 °C. In data set [2], the folding enthalpy was -189 kJ/mol.

Regarding GCACCACCGAAAGGTTGC (((..(((....)))))), the Tm in data set [1] came to 39.5 °C. Further, the folding enthalpy in data set [2] was -66.5 kJ/mol.

GCACCAGGAAACCGGTAC (.(((.(....).))).): the Tm in data set [1] is 22.2 °C. Also, in data set [2], the folding enthalpy is -37.6 kJ/mol.

For the sequence GCACCAGGAAACTGGCAC (..((((....))))..), the Tm in data set [1] was 23.9 °C. Moreover, the folding enthalpy in data set [2] is -48.5 kJ/mol.

As for GCACCCCGAAAGGGCTGC (((.(((....))).))), the Tm in data set [1] is 50 °C. The folding enthalpy in data set [2] is -104 kJ/mol.

For the sequence GCACCCGAAAGGGAATGC ((((((....)))..))), the Tm in data set [1] stood at 45.3 °C. In addition, the folding enthalpy in data set [2] was -83.9 kJ/mol.

With GCACCCGAAAGGGCATGC ((((((....)))..))), the Tm in data set [1] worked out at 41 °C. The folding enthalpy in data set [2] is -62.6 kJ/mol.

For the sequence GCACCCGAAAGGGTTTGC ((((((....)))..))), the Tm in data set [1] came out at 41.6 °C. In addition, the folding enthalpy in data set [2] is -55.1 kJ/mol.

For the sequence GCACCCGCGAAAGCGTGC (((..(((....)))))), in data set [1], the Tm came to 42.6 °C. Further, in data set [2], the folding enthalpy was -60.7 kJ/mol.

With GCACCCGGAAACAGGCGC ((.((.(....).)).)), the Tm in data set [1] was 32.8 °C. For the same sequence, the folding enthalpy in data set [2] was -93.5 kJ/mol.
